Shn3 3UTR inh: Schnurri-3 reporter inhibition in Clone20 osteoblasts | Clone20 osteoblast Shn3 3'UTR firefly luciferase, 24 h | inhibition, % at 12.5 µM | 0.52% of 360,000 active | AID 588674;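 active means mean inhibition of at least 75% with every replicate also reaching 75%; inconclusive means mean inhibition at least 75% but some replicate below; inactive means mean inhibition below 75%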
FN deposit inh: fibronectin deposition inhibition; AH1F fibroblasts, Alexa488-fibronectin deposition fluorescence, overnight; inhibition, % at 12.6 µM; 0.086% of 350,000 active;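 active means mean inhibition across replicates of 30% or more, regardless of how many single replicates reach that level; inconclusive means mean under 30% yet at least half of replicates reach 30%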
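Assay system: AH1F fibroblasts assembling fluorescent fibronectin matrix; Amount: 10000 AH1F cells per well; Buffer or medium: DMEM, 2% serum; Probe or stimulus: Alexa488-fibronectin, 24 nM final in well; Doses: single compound dose, delivered by pin transfer; Incubation: 1 h adhesion, overnight exposure; Measured by: fluorescence 485/525 nm; Read-out: fibronectin deposition inhibition.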
EBV LMP1 NFkB: Epstein-Barr LMP1 NF-kappaB reporter inhibition; 0.69% of 350,000 active; LMP1-induced NF-kappaB luciferase reporter cells, luminescence; inhibition, % at 12.5 µM; in the data active means inhibition above about 41%; inconclusive means no clear call, values can overlap the other calls
PAX8 inh HTS: PAX8 transcriptional activity inhibition. 1.2% of 360,000 active. RMG-I TPO-luciferase reporter, SteadyGlo, 24 h. inhibition, % at 12.6 µM;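 active means mean replicate inhibition at least 60% with every replicate also reaching 60%; inconclusive means only one of the two criteria is met; inactive means mean below 60% and not all replicates reaching 60%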;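 further: luciferase light reporting Pax8 driven TPO promoter activity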
aSyn UTR inh: MLPCN primary screen, SNCA 5' untranslated region; 0.82% of 300,000 active; inhibition, % (tested at 7.5 µM); alpha-synuclein 5'UTR reporter, inhibitor activity; AID 1813; in the data active means inhibition above about 60%; inconclusive means no clear call, values can overlap the other calls;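 further: H4 neuroglioblastoma cells stably carrying SNCA 5'UTR luciferase fusion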
EWS-Fli inh: blocks EWS/Fli oncoprotein-driven transcription; A673 NR0B1-luciferase reporter, viability-normalised; inhibition, % at 12.6 µM; 0.67% of 350,000 active; AID 651661;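 active means mean inhibition of at least 50% after viability correction, with every replicate also passing that limit; inconclusive means mean reaches 50% but only one of two replicates passes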;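 further: firefly luciferase signal divided by Alamar Blue viability fluorescence both relative to DMSO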
A number is an active result; 0 = inactive; ? = inconclusive; - = no result shown. Hits are enriched below; roughly 2.1% of the tested compounds scored in any of these assays.

SMILES	Shn3 3UTR inh	FN deposit inh	EBV LMP1 NFkB	PAX8 inh HTS	aSyn UTR inh	EWS-Fli inh
Cc1cc(C)n(-c2nc(NCCN(C)C)c3c4c(sc3n2)CCCC4)n1	0	0	0	97	116	0
COC(=O)c1cccc2c1-c1ccccc1/C2=N\NC(N)=O	0	0	0	0	0	0
O=C(N/N=C/c1ccc([N+](=O)[O-])o1)c1ccncc1	0	0	-	0	0	0
CC(=O)Nc1nc(NCc2ccccc2Cl)n(-c2ccccc2)n1	0	0	0	0	0	0
Cc1ccc(C(=O)Nc2ccc3c(c2)OCCO3)c(Cl)c1	0	0	47	0	80	63
O=C(CCn1ccc2cc(S(=O)(=O)N3CCCC3)ccc21)NCCc1ccccc1	0	0	72	0	0	-
C[C@@H]1CN([C@@H](C)CO)C(=O)Cc2cc(NS(=O)(=O)c3ccc(Cl)cc3)ccc2O[C@H]1CN(C)Cc1ccc(Oc2ccccc2)cc1	-	0	-	106	-	0
Cc1cccc(N2CCN(C(=O)c3c(-c4ccccc4Cl)noc3C)CC2)c1C	0	0	0	0	0	53.1
O=C(CCl)Nc1ccc(-c2ccccc2)cc1	0	0	0	0	0	64
COc1ccccc1-n1cc([C@@H]2C[C@H]3CN(c4ccccc4)C(=O)[C@]34CCCN24)cn1	97	0	60	98	0	0
COc1ccccc1N1CCN(CCCC(=O)c2ccc(F)cc2)CC1	0	0	0	0	0	0
C=C1CCC[C@]2(C)C[C@H]3OC(=O)C(CN4CCOCC4)[C@H]3C[C@@H]12 (stereo partly specified)	0	0	0	0	0	0
C[C@@H]1CN([C@H](C)CO)C(=O)c2cc(NC(=O)Cc3ccccc3)ccc2O[C@@H](C)CCCCO[C@@H]1CN(C)Cc1ccccc1	-	0	-	0	-	0
OC[C@@H]1CC[C@@H]2O[C@H](CCc3ccc(C#CCc4ccccc4)cc3)[C@H](n3cc(-c4ccccc4)nn3)C[C@@H]2O1	-	-	-	62	-	0
O=C(C[C@H]1CC[C@H]2[C@@H](COC[C@H](O)CN2C(=O)Nc2ccc(Cl)c(Cl)c2)O1)NCc1ccc(F)cc1	-	0	-	0	-	0
Cc1cccc2c1-c1sc(C(=O)NCCCN3CCCC(C)C3)cc1CO2 (stereo unspecified)	0	0	0	0	69	-
CC(=O)O[C@@]12CO[C@@H]1C[C@H](O)[C@@]1(C)C(=O)[C@H](O)C3=C(C)[C@@H](OC(=O)[C@H](O)[C@@H](NC(=O)OC(C)(C)C)c4ccccc4)C[C@](O)([C@@H](OC(=O)c4ccccc4)[C@H]21)C3(C)C	-	-	-	-	71.8	-
O=C1N[C@@H](Cc2ccccc2)COC(=O)[C@@H](Cc2ccc(F)cc2)CC/C=C/C[C@@H]1CC(=O)N(CCO)Cc1ccccc1	0	0	0	68.1	-	0
CCOC(=O)Nc1ccc2c(c1)C(=NO)c1ccccc1-2	92	0	0	0	-	0
Cc1noc(C)c1NC(=O)Nc1ccc2c(c1)C(=O)N([C@@H](C)CO)C[C@H](C)[C@H](CN(C)C(=O)CCCN(C)C)OCCCC[C@H](C)O2	-	-	-	0	-	0
CS(=O)(=O)Nc1ccc2c(c1)[C@H]1C[C@@H](CC(=O)NCc3cccnc3)O[C@@H](CO)[C@H]1O2	-	0	-	0	-	0
COc1cc(C(=O)Nc2ccc3c(c2)Cc2ccccc2-3)cc(OC)c1OC	0	0	0	0	0	0
O=C(Nc1ccc(Cl)cc1)c1ccc2snnc2c1	0	0	79.9	0	0	0
CC(C)(C)NC(=O)NC(=O)CN1CCN(c2ccc(O)cc2)CC1	86.7	0	0	0	0	0
C=CCC[C@H](Cc1ccc(F)cc1)C(=O)OC[C@@H](NC(=O)[C@@H](CC=C)CC(=O)N[C@@H](CO)Cc1ccccc1)C(C)(C)C	0	0	0	108.0	-	0
SMILES	Shn3 3UTR inh	FN deposit inh	EBV LMP1 NFkB	PAX8 inh HTS	aSyn UTR inh	EWS-Fli inh
CC(=NC1CCCC1)c1c(C)[nH]n(-c2nc3ccccc3s2)c1=O	0	0	0	0	94	-
C[C@H]1CCCCO[C@@H](CN(C)Cc2ccc(C(=O)O)cc2)[C@@H](C)CN([C@@H](C)CO)C(=O)c2cc(NC(=O)Cc3ccccc3)ccc2O1	-	-	-	0	-	0
C[C@@H]1CN([C@@H](C)CO)C(=O)c2cc(NC(=O)CCCN(C)C)ccc2O[C@@H](C)CCCCO[C@@H]1CN(C)S(C)(=O)=O	-	-	-	0	-	0
COc1cc(C(=O)Nc2ccc3c(c2)CCN3C(C)=O)cc(OC)c1OC	0	0	0	0	96.9	66.9
COc1ccc(C)cc1N1C(=N)/C(=C2/Nc3ccccc3S2)C(c2ccccc2)C1=O (stereo unspecified)	0	0	0	0	-	66
Cc1cccc(NC2=NC(C)(C)N=C(N)N2)c1	0	0	0	0	98	0
COc1cccc(-c2cc(NC=O)c3ncc(-c4cc(OC)c(OC)c(OC)c4)n3c2)c1	0	0	-	0	-	52.6
C=CCN=c1scc(-c2ccco2)n1/N=C/c1ccc(O)c(O)c1O	91.3	0	0	0	0	0
N#C[C@@H]1[C@@H](c2ccc(C#Cc3cccnc3)cc2)[C@@H](CO)N1C(=O)C1CCCC1	-	0	-	-	-	0
O=C(N/N=C/c1ccc([N+](=O)[O-])o1)c1ccc(O)cc1	0	0	0	0	0	65
COc1cc(OC)c(NC2=CC(=O)C(=O)c3ccccc32)cc1Cl	0	0	0	92.8	107.4	0
CC(C)NC(=O)NCC[C@H]1CC[C@@H](NC(=O)Nc2ccccc2)[C@H](CO)O1	-	0	-	0	-	0
C[C@@H]1CCCCO[C@H](CN(C)C(=O)Nc2ccccc2)[C@@H](C)CN([C@H](C)CO)C(=O)c2cc(NC(=O)c3ccncc3)ccc2O1	-	0	-	0	-	0
COc1ccc2cc(/C=N/NC(=O)c3c(Cl)cnn3C)c(Cl)nc2c1	0	0	0	0	0	-
CCC(=O)Nc1ccc(NC(=S)NC(=O)c2cc3ccccc3o2)cc1	0	0	0	0	0	0
Cc1cc(C)cc(N2C(=O)c3nccnc3C2=O)c1	0	0	0	0	0	0
C[C@@H]1CCCCO[C@H](CN(C)S(=O)(=O)c2ccc(Cl)cc2)[C@H](C)CN([C@H](C)CO)C(=O)c2cc(NC(=O)Cc3ccccc3)ccc2O1	-	-	-	0	-	0
Cc1oc2c(c1C(=O)c1ccccc1)C(=O)C(=O)c1ccccc1-2	0	-	94	-	127	-
COc1ccc2cc[nH]c2c1	0	0	0	0	71	0
CC(=O)c1ccccc1OCCOCCOCCOc1ccccc1C(C)=O	0	0	0	0	67	0
Cc1ccc(S(=O)(=O)Nc2ccc3c(c2)C(=O)N([C@H](C)CO)C[C@H](C)[C@H](CN(C)C)OCCCC[C@H](C)O3)cc1	-	0	-	0	-	0
O=[N+]([O-])c1ccc(Sc2cccc3cccnc23)cc1	0	-	0	-	0	0
C[C@@H]1CC=CC[C@H](c2ccccc2)NC(=O)[C@@H](Cc2ccccc2)N(C)C(=O)c2ccccc2O1 (mixture of isomers)	-	0	-	-	-	-
C[C@H]1CCCCO[C@@H](CN(C)Cc2ccc(C(F)(F)F)cc2)[C@@H](C)CN([C@@H](C)CO)C(=O)c2cc(NC(=O)Nc3ccc(F)cc3)ccc2O1	-	0	-	104.9	-	0
Cc1cc(NC(=O)CSc2nnc(-c3ccco3)n2C)no1	0	0	71	0	-	0
C[C@H](CO)N1C[C@H](C)[C@H](CN(C)C(=O)c2ccncc2)OCCCC[C@H](C)Oc2ccc(NS(=O)(=O)c3cn(C)cn3)cc2C1=O	-	-	-	0	-	0
COc1ccc(S(=O)(=O)NCC(c2cccnc2)N2CCN(c3ccccc3)CC2)cc1C (stereo unspecified)	0	-	0	-	0	-

Screening data: PubChem BioAssay, Broad Institute
